Experimental data as given in ChEMBL document CHEMBL1154121, “alpha-Substituted norstatines as the transition-state mimic in inhibitors of multiple digestive vacuole malaria aspartic proteases” (Bioorg Med Chem, 2009).
Active and inactive are the calls of the source. The calls are words filed in the database; no cut-off is given here.

Legend:
Cathepsin D [1] = target: T1, Cathepsin D (Homo sapiens, UniProt P07339); test: Inhibition of human liver cathepsin D
Method in brief: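 Human liver cathepsin D activated 20 min at 37 °C in 100 mM sodium acetate pH 4.5, 10% glycerol, 0.01% Tween 20. Inhibitor serially diluted in DMSO (1% final) added before 3 µM DABCYL-Glu-Arg-Nle-Phe-Leu-Ser-Phe-Pro-EDANS; fluorescence increase read over 10 min. IC50 from Langmuir isotherm assuming competitive inhibition, converted to Ki via IC50/(1+[S]/Km); top concentration limited to 10.0 µM by inhibitor fluorescence.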

[2] = Inhibition of Plasmodium ovale plasmepsin-4 expressed in Escherichia coli BL21 (DE3) by spectrophotometric assay with chromogenic substrate
Aspartic protease PM4 = Aspartic protease PM4 (Plasmodium vivax, UniProt O60989); test: Inhibition of Plasmodium vivax plasmepsin-4 expressed in Escherichia coli BL21 (DE3) by spectrophotometric assay with chromogenic substrate
Sequence of Aspartic protease PM4 (O60989 whole entry): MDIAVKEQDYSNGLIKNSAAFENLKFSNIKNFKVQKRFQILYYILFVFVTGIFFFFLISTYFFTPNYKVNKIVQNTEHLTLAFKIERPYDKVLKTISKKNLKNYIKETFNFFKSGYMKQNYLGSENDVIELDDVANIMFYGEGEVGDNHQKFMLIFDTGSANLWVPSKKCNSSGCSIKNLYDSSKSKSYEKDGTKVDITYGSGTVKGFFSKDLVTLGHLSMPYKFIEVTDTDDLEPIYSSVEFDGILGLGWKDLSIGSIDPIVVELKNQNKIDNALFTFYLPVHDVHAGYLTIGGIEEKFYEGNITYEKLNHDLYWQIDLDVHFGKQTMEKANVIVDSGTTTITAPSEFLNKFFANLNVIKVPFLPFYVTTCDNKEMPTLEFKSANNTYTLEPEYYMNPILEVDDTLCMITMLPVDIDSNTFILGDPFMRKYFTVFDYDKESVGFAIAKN

[3] = Inhibition of Plasmodium malariae plasmepsin-4 expressed in Escherichia coli BL21 (DE3) by spectrophotometric assay with chromogenic substrate
Plasmepsin II = Plasmepsin II (Plasmodium falciparum, UniProt P46925); test: Inhibition of Plasmodium falciparum plasmepsin-2 expressed in Escherichia coli BL21 (DE3) by spectrophotometric assay with chromogenic substrate
Sequence of Plasmepsin II (P46925 whole entry): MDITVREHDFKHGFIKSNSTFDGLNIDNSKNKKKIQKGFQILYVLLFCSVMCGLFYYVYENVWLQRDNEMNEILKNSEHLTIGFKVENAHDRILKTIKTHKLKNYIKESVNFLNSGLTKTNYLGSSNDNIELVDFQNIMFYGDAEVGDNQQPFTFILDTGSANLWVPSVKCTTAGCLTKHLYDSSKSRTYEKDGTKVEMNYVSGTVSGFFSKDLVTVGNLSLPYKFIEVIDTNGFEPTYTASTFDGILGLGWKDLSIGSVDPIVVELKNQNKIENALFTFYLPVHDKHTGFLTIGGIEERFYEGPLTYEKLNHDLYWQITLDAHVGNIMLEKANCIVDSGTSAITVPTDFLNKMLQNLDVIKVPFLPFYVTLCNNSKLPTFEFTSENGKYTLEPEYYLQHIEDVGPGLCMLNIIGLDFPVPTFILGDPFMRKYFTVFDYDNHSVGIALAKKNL

[4] = Inhibition of Plasmodium falciparum plasmepsin-4 expressed in Escherichia coli BL21 (DE3) by spectrophotometric assay with chromogenic substrate
Cathepsin D [5] = target: T1, Cathepsin D; test: Ratio of compound Ki to KNI-10006 Ki for human liver cathepsin D
[6] = target: Beta-secretase 1 (Homo sapiens) (UniProt P56817); test: Inhibition of human BACE1 at < 10 uM
Sequence of Beta-secretase 1 (Homo sapiens) (P56817 whole entry): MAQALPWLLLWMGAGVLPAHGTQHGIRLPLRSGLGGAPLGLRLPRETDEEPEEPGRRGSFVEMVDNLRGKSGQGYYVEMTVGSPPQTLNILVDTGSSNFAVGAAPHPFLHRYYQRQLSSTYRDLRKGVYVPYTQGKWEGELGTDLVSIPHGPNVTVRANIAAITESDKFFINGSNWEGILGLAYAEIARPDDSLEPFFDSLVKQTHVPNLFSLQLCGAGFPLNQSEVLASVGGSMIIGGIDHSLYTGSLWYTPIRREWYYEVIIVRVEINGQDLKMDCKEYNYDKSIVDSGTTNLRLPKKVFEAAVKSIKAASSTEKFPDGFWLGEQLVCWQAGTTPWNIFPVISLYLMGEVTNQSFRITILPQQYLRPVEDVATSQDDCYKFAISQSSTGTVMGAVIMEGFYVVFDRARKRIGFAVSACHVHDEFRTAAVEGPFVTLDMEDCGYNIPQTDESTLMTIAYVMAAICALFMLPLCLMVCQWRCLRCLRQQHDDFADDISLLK

[7] = tested on: Human immunodeficiency virus 1; test: Antiviral activity against HIV1 3B infected in human MT4 cells; format: functional, organism-based; conditions: Human immunodeficiency virus 1, 3B
[8] = Inhibition of Plasmodium malariae plasmepsin-4
Method in brief: (§1)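 Self-activated in 0.1 M sodium acetate pH 4.5, 37 °C, 5 min. Chromogenic substrate hydrolysis followed spectrophotometrically; Michaelis-Menten curves at ≥5 substrate levels with no inhibitor and two inhibitor concentrations, fitted together for Ki.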

Protease = Protease (Human immunodeficiency virus 1, UniProt Q9YQ12); test: Inhibition of HIV1 protease
Sequence of Protease (Q9YQ12 whole entry): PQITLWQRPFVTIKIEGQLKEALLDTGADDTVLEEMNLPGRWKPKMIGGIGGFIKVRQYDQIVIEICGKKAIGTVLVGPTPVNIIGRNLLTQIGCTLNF
Method in brief: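 Recombinant HIV-1 protease expressed in E. coli; Ki from fluorometric assay, two independent measurements; a reference inhibitor included to check variability, standard deviation ±50% of mean.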

[9] = tested on: Human immunodeficiency virus 1; test: Antiviral activity against HIV1 replication in infected cells; format: functional, organism-based
[10] = Inhibition of Plasmodium falciparum plasmepsin-4; method in brief: as §1
[11] = Selectivity ratio of Ki for human liver cathepsin D to Ki for Plasmodium falciparum plasmepsin-2 expressed in Escherichia coli BL21 (DE3)
Plasmodium falciparum = test: Antiplasmodial activity against Plasmodium falciparum infected in erythrocyte culture; format: functional, organism-based
Plasmepsin I = Plasmepsin I (Plasmodium falciparum, UniProt P39898); test: Inhibition of Plasmodium falciparum plasmepsin-1
Sequence of Plasmepsin I (P39898 whole entry): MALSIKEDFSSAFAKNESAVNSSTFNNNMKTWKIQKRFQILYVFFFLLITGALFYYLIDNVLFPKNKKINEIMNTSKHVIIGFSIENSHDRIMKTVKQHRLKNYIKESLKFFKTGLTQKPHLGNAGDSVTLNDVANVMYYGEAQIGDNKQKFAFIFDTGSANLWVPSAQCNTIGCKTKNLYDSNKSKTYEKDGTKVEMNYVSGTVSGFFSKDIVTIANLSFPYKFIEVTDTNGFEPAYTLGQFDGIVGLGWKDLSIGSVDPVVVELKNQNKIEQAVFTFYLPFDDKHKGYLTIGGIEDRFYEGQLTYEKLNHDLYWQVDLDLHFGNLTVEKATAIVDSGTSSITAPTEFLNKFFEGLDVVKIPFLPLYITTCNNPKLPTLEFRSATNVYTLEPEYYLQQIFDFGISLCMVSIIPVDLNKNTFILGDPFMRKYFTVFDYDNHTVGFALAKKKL

Plasmepsin III = Plasmepsin III (Plasmodium falciparum, UniProt Q9Y006); test: Inhibition of Plasmodium falciparum histo-aspartyl protease
Sequence of Plasmepsin III (Q9Y006 whole entry): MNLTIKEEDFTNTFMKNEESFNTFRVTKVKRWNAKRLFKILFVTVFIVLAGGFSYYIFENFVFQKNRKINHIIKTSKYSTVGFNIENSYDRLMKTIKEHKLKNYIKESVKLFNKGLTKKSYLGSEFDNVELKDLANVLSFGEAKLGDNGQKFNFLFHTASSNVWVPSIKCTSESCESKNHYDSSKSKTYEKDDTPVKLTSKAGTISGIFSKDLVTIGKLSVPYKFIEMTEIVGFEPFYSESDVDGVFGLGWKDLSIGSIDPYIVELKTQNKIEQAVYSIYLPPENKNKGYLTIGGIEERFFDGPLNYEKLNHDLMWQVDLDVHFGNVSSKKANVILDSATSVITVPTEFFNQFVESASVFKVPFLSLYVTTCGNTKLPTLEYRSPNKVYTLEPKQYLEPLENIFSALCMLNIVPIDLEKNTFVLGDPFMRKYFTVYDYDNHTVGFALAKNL

T1 sequence (P07339 65-162 limits assumed): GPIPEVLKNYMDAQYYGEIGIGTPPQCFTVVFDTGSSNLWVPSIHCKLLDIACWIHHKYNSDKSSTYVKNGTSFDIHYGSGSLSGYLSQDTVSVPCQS
T1 sequence (P07339 169-412 limits assumed): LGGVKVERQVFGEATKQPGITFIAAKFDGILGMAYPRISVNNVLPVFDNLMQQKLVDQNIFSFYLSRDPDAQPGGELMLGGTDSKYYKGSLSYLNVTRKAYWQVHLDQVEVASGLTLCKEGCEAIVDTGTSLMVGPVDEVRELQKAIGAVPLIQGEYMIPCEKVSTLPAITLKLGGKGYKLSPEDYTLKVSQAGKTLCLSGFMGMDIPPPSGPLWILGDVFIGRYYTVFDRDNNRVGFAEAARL

SMILES	Ki (Cathepsin D [1]) [nM]	Ki [2] [nM]	Ki (Aspartic protease PM4) [nM]	Ki [3] [nM]	Ki (Plasmepsin II) [nM]	Ki [4] [nM]	Ratio Ki (Cathepsin D [5])	Activity [6]	also measured
Cc1cccc(C)c1OCC(=O)NCC(O)(CCc1ccccc1)C(=O)N1CCC[C@H]1C(=O)N[C@H]1c2ccccc2C[C@H]1O (stereo in doubt; (A)-19) [listing 1 of 2 here]	> 10000	7200	2200	14500	> 20000	30200			
Cc1cccc(C)c1OCC(=O)NCC(O)(CCc1ccccc1)C(=O)N[C@@H](Cc1ccccc1)C(=O)N[C@H]1c2ccccc2C[C@H]1O (stereo in doubt; (A)-20) [listing 1 of 2 here]							5000	inactive	
Cc1cccc(C)c1OCC(=O)NCC(O)(CCc1ccccc1)C(=O)N1CCC[C@H]1C(=O)N[C@H]1c2ccccc2C[C@H]1O (stereo in doubt; (B)-19) [listing 1 of 2 here]							5000		
Cc1cccc(C)c1OCC(=O)NCC(O)(CCc1ccccc1)C(=O)N[C@@H](Cc1ccccc1)C(=O)N[C@H]1c2ccccc2C[C@H]1O (stereo in doubt; (B)-20) [listing 1 of 2 here]							5000	inactive	
Cc1cccc(C)c1OCC(=O)NC[C@@](O)(CCc1ccccc1)C(=O)N1CSC(C)(C)[C@H]1C(=O)N[C@H]1c2ccccc2C[C@H]1O	> 10000	4500	370	7900	1400	3100	5000		EC50 [7]: 6400 nM
Cc1ccccc1CNC(=O)[C@H]1N(C(=O)[C@@H](O)[C@H](Cc2ccccc2)NC(=O)c2cccc(O)c2C)CSC1(C)C									Ki [8]: 110 nM
Cc1cccc(C)c1OCC(=O)NC[C@](O)(CCc1ccccc1)C(=O)N1CSC(C)(C)[C@@H]1C(=O)N[C@H]1c2ccccc2C[C@H]1O	> 10000	880	340	1600	7600	10700	5000		
COC(=O)N[C@H](C(=O)NN(Cc1ccccc1)C[C@@](O)(Cc1ccccc1)C(=O)N[C@H]1c2ccccc2C[C@H]1O)C(C)(C)C									Ki (Protease): 6 nM; EC50 [9]: 1900 nM; Ki [10]: 12000 nM
Cc1cccc(C)c1OCC(=O)NCC(O)(CCc1ccccc1)C(=O)N[C@@H](Cc1ccccc1)C(=O)N[C@H]1c2ccccc2C[C@H]1O (stereo in doubt; (B)-20) [listing 2 of 2 here]	> 10000								Ki (Protease): 1000 nM
Cc1cccc(C)c1OCC(=O)NCC(O)(CCc1ccccc1)C(=O)N1CCC[C@H]1C(=O)N[C@H]1c2ccccc2C[C@H]1O (stereo in doubt; (B)-19) [listing 2 of 2 here]		10300	1300	13000	> 20000	26900			
Cc1cccc(C)c1OCC(=O)N[C@@H](Cc1ccccc1)[C@H](O)C(=O)N1CSC(C)(C)[C@H]1C(=O)N[C@H]1c2ccccc2C[C@H]1O	2								Ratio Ki [11]: 4; IC50 (Plasmodium falciparum): 6800 nM; IC50 (Plasmepsin I): 280 nM; IC50 [10]: 15 nM; IC50 (Plasmepsin III): 690 nM
Cc1cccc(C)c1OCC(=O)NC[C@](O)(Cc1ccccc1)C(=O)N1CSC(C)(C)[C@@H]1C(=O)N[C@H]1c2ccccc2C[C@H]1O	> 10000	610	120	420	1700	1700	5000	inactive	Ki (Protease): 670 nM
Cc1cccc(C)c1OCC(=O)NC[C@@](O)(Cc1ccccc1)C(=O)N1CSC(C)(C)[C@H]1C(=O)N[C@H]1c2ccccc2C[C@H]1O	> 10000	110	160	260	> 20000	700	5000	inactive	
Cc1cccc(C)c1OCC(=O)NCC(O)(CCc1ccccc1)C(=O)N[C@@H](Cc1ccccc1)C(=O)N[C@H]1c2ccccc2C[C@H]1O (stereo in doubt; (A)-20) [listing 2 of 2 here]	> 10000					> 20000			
Cc1cccc(C)c1OCC(=O)NC[C@@](O)(CCc1ccccc1)C(=O)N1CSC(C)(C)[C@@H]1C(=O)N[C@H]1c2ccccc2C[C@H]1O	> 10000	1000	390	1100	440	6300	5000		Ratio Ki [11]: > 20000
Cc1cccc(C)c1OCC(=O)NC[C@@](O)(Cc1ccccc1)C(=O)N1CSC(C)(C)[C@@H]1C(=O)N[C@H]1c2ccccc2C[C@H]1O	> 10000	1300	160	210	830	1700	5000	inactive	
COC(=O)N[C@H](C(=O)NN(Cc1ccccc1)C[C@](O)(Cc1ccccc1)C(=O)N[C@H]1c2ccccc2C[C@H]1O)C(C)(C)C									Ki (Protease): 2200 nM; EC50 [9]: > 10000 nM; Ki [10]: 48000 nM
Cc1cccc(C)c1OCC(=O)NC[C@](O)(Cc1ccccc1)C(=O)N1CSC(C)(C)[C@H]1C(=O)N[C@H]1c2ccccc2C[C@H]1O	> 10000	530	190	250	> 20000	720	5000	inactive	
Cc1cccc(C)c1OCC(=O)NCC(O)(CCc1ccccc1)C(=O)N1CCC[C@H]1C(=O)N[C@H]1c2ccccc2C[C@H]1O (stereo in doubt; (A)-19) [listing 2 of 2 here]							5000		
Cc1cccc(C)c1OCC(=O)NC[C@](O)(CCc1ccccc1)C(=O)N1CSC(C)(C)[C@H]1C(=O)N[C@H]1c2ccccc2C[C@H]1O	> 10000	6500	2200	> 20000	7400	5500	5000		
